Activity calls are given as the source filed them. The rule behind the calls is not given here.

Results on 19 compounds are retold here after ChEMBL document CHEMBL1833886, “Synthesis and evaluation of furoxan-based nitric oxide-releasing derivatives of tetrahydroisoquinoline as anticancer and multidrug resistance reversal agents” (Bioorg Med Chem Lett, 2011).

Assay [1] deals with K562/A02. As to the kind of experiment: Reversal of P-gp-mediated multidrug-resistance in adriamycin-resistant human K562/A02 cells at 10 uM after 48 hrs by MTT assay relative to adriamycin. Type of assay: cell-based. Summed up:
(§1)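 Cells at 3 × 10⁴/well received graded adriamycin plus test compound (final 10 µM), 48 h at 37 °C, 5% CO2, then MTT read-out at 570 nm. Adriamycin IC50 by Bliss method. Fold reversal = IC50 of adriamycin alone / IC50 with modulator. Student's t test versus no modulator, P < 0.05.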
Background: Tetrazolium assays rely on reduction of a dye to a coloured formazan, in cell work by metabolically active cells.

Assay [2] relates to K562. In words: Reversal of P-gp-mediated multidrug-resistance in human K562 cells at 10 uM after 48 hrs by MTT assay relative to adriamycin. The assay is classed as cell-based. The essentials: as §1
Assay [3] in a line: Cytotoxicity against adriamycin-resistant human K562/A02 cells after 48 hrs by MTT assay. Particulars: K562/A02, 48 h. Type of assay: functional, cell-based. The essentials:
(§2)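 K562 and adriamycin-selected K562/A02 cells in RPMI 1640 with 10% fetal calf serum, 37 °C, 5% CO2; kept drug-free >14 days before assay. Log-phase cells at 1 × 10⁵/mL in 96-well plates, exposed to a range of compound concentrations (DMSO stock, final DMSO ≤0.1%) for 48 h. MTT added during last 4 h, formazan in DMSO, read at 570 nm. Duplicate wells, ≥3 experiments. IC50 by Bliss method.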

In assay [4] the test system is K562. As to the kind of experiment: Cytotoxicity against human K562 cells after 48 hrs by MTT assay. Type of assay: functional, cell-based. Particulars: K562, 48 h. Summed up:
as §2

Assay [5] has as its system K562/A02. In words: Inhibition of P-gp-mediated rhodamine-123 uptake in adriamycin-resistant human K562/A02 cells assessed as rhodamine-123 accumulation at 10 uM after 60 mins by flow cytometry. Type of assay: cell-based. Summed up:
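Rhodamine123 uptake in K562/A02 cells followed by fluorescence after treatment with 10 µM (final) modulator; verapamil group as reference, untreated control. Intracellular rhodamine123 read from a rhodamine123 standard curve, fluorescence taken as relative concentration. Student's t test, P < 0.05.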
(In flow cytometry, cells or beads pass a laser one at a time.)

Assay [6] has as its system K562/A02. In words: Induction of NO production in adriamycin-resistant human K562/A02 cells at 10 uM after 24 hrs by Griess assay. The assay is classed as functional, cell-based. Summed up: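 K562/A02 cells (5 × 10⁶ per well) exposed in triplicate to 10 µM compound for 24 h, harvested and lysed. Lysates mixed with Griess reagent 30–300 min, absorbance at 570 nm. Nitrite/nitrate quantified against sodium nitrate standard curve; diluent-treated cells as background control. Mean SD of three separate experiments.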

With `COc1ccc(CCN(C)CCCC(C#N)(c2ccc(OC)c(OC)c2)C(C)C)cc1OC` (stereo not given), the fold change (FC) in assay [1] was found to be 17.4; in assay [2] it was 0.96.

Turning to `COc1cccc2c1C(=O)c1c(O)c3c(c(O)c1C2=O)C[C@@](O)(C(=O)CO)C[C@@H]3O[C@H]1C[C@H](N)[C@H](O)[C@H](C)O1` [DOXORUBICIN], in assay [3], inhibition was half-maximal at 17.8 µM (IC50).

For the compound `COc1ccc(CC2c3cc(OC)c(OC)cc3CCN2C(=O)CCC(=O)OCCCCOc2no[n+]([O-])c2S(=O)(=O)c2ccccc2)cc1OC` (stereo not given), the IC50 was determined as 1.93 µM in assay [4] and 13 µM in assay [3]. Moreover, the results for the fold change (FC) in assay [1] and in assay [2] were 1.88 and 1.1, respectively.

Take `COc1cc2c(cc1OC)C(Cc1cccc3ccccc13)N(C(=O)CCC(=O)OCC#CCOc1no[n+]([O-])c1S(=O)(=O)c1ccccc1)CC2` (stereo not given): the IC50 in assay [4] stood at 0.875 µM; in assay [3] it was 7.5 µM. Also, the fold change (FC) in assay [1] turned out to be 32; in assay [2] it was 1.86. Moreover, in assay [5], the inhibition result is “Active”. The result in assay [6] was Active.

Regarding `COc1ccc(CC2c3cc(OC)c(OC)cc3CCN2C(=O)CCC(=O)OCC#CCOc2no[n+]([O-])c2S(=O)(=O)c2ccccc2)cc1OC` (stereo not given), the IC50 came to 0.905 µM in assay [4] and 8.05 µM in assay [3]. Besides, the fold change (FC) in assay [1] is 5.65; in assay [2], 1.65.

As for `COc1ccc(CC2c3cc(OC)c(OC)cc3CCN2C(=O)CCC(=O)OCCOc2no[n+]([O-])c2S(=O)(=O)c2ccccc2)cc1OC` (stereo not given), the IC50 was determined as 1.09 µM in assay [4] and 11.3 µM in assay [3]. The fold change (FC) in assay [1] turned out to be 21.3; in assay [2], 1.47. Besides, the inhibition result in assay [5] was “Active”. In assay [6], the result was Active.

In the case of `COc1cc2c(cc1OC)CN(C(=O)CCC(=O)OCCCCCCOc1no[n+]([O-])c1S(=O)(=O)c1ccccc1)CC2`, the values for the IC50 in assay [4] and in assay [3] were 1.73 µM and 14.6 µM, respectively. For the same compound, the fold change (FC) in assay [1] is 3.2; in assay [2], 1.09.

Consider `COc1cc2c(cc1OC)C(Cc1cccc3ccccc13)N(C(=O)CCC(=O)OCCCCCCOc1no[n+]([O-])c1S(=O)(=O)c1ccccc1)CC2` (stereo not given), for which the IC50 in assay [4] turned out to be 1.6 µM; in assay [3], 12.3 µM. The fold change (FC) in assay [1] stood at 5.05; in assay [2] it was 1.35.

In the case of `COc1ccc(CC2c3cc(OC)c(OC)cc3CCN2C(=O)CCC(=O)OCCCCCCOc2no[n+]([O-])c2S(=O)(=O)c2ccccc2)cc1OC` (stereo not given), the concentration for half-maximal inhibition (IC50) in assay [4] is 1.65 µM; in assay [3], 12.5 µM. Moreover, the fold change (FC) in assay [1] came out at 1.96; in assay [2] it was 1.35.

`CCCCCCCCN/C(=N/C#N)N1CCc2cc(OC)c(OC)cc2C1Cc1ccc(OC)c(OC)c1` (stereo not given): the IC50 in assay [3] was over 500 µM. Besides, the result in assay [6] was inactive.

With `COc1cc2c(cc1OC)C(COc1ccccc1)N(C(=O)CCC(=O)OCCCCOc1no[n+]([O-])c1S(=O)(=O)c1ccccc1)CC2` (stereo not given), the IC50 came to 1.5 µM in assay [4] and 17.5 µM in assay [3]. The fold change (FC) in assay [1] was 1.68; in assay [2], 1.06.

As to `COc1cc2c(cc1OC)CN(C(=O)CCC(=O)OCCCCOc1no[n+]([O-])c1S(=O)(=O)c1ccccc1)CC2`, the values for the IC50 in assay [4] and in assay [3] were 1.56 µM and 11.8 µM, respectively. Besides, the fold change (FC) in assay [1] turned out to be 1.85; in assay [2] it was 1.5.

For the compound `COc1cc2c(cc1OC)CN(C(=O)CCC(=O)OCC#CCOc1no[n+]([O-])c1S(=O)(=O)c1ccccc1)CC2`, the IC50 in assay [4] was 0.901 µM; in assay [3], 8.08 µM. In addition, the values for the fold change (FC) in assay [1] and in assay [2] were 10.1 and 1.65, respectively.

As for `COc1cc2c(cc1OC)C(COc1ccccc1)N(C(=O)CCC(=O)OCCOc1no[n+]([O-])c1S(=O)(=O)c1ccccc1)CC2` (stereo not given), the results for the IC50 in assay [4] and in assay [3] were 1.45 µM and 10.8 µM, respectively. Besides, the fold change (FC) is 10.7 in assay [1] and 1.54 in assay [2].

`COc1cc2c(cc1OC)CN(C(=O)CCC(=O)OCCOc1no[n+]([O-])c1S(=O)(=O)c1ccccc1)CC2`: the IC50 in assay [4] is 1.15 µM; in assay [3] it was 12.7 µM. In addition, the results for the fold change (FC) in assay [1] and in assay [2] were 10.7 and 1.34, respectively.

In the case of `COc1cc2c(cc1OC)C(COc1ccccc1)N(C(=O)CCC(=O)OCCCCCCOc1no[n+]([O-])c1S(=O)(=O)c1ccccc1)CC2` (stereo not given), the IC50 turned out to be 1.79 µM in assay [4] and 13.5 µM in assay [3]. Moreover, the results for the fold change (FC) in assay [1] and in assay [2] were 3.15 and 1.2, respectively.

Regarding `COc1cc2c(cc1OC)C(COc1ccccc1)N(C(=O)CCC(=O)OCC#CCOc1no[n+]([O-])c1S(=O)(=O)c1ccccc1)CC2` (stereo not given), the IC50 in assay [4] was 0.892 µM; in assay [3], 6.36 µM. Further, the fold change (FC) in assay [1] and in assay [2] was 1.73 in each case.

Turning to `COc1cc2c(cc1OC)C(Cc1cccc3ccccc13)N(C(=O)CCC(=O)OCCOc1no[n+]([O-])c1S(=O)(=O)c1ccccc1)CC2` (stereo not given), the IC50 was 1.03 µM in assay [4] and 9.98 µM in assay [3]. The fold change (FC) turned out to be 2.02 in assay [1] and 1.59 in assay [2].

For `COc1cc2c(cc1OC)C(Cc1cccc3ccccc13)N(C(=O)CCC(=O)OCCCCOc1no[n+]([O-])c1S(=O)(=O)c1ccccc1)CC2` (stereo not given), the IC50 in assay [4] worked out at 1 µM; in assay [3] it was 12.2 µM. The fold change (FC) came out at 17.4 in assay [1] and 1.47 in assay [2]. In addition, the inhibition result in assay [5] was “Active”. Also, the result in assay [6] was Active.

What is called IC50 is the point on the concentration scale where inhibition reaches its midpoint.
